Experiments:
[1] = target: Epidermal growth factor receptor (Homo sapiens) (UniProt P00533); assay: Inhibition of wild type EGFR in human A549 cells assessed as cell growth inhibition measured after 72 hrs by Celltiter-Glo luminescent cell viability assay; assay type: cell-based
In short: (§1)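 Cells seeded at 2500-3000 per well and exposed to test agents across a concentration series for 72 h. Viability read by CellTiter-Glo luminescence, normalized to DMSO controls. Mean of three independent measurements (standard error <20%); GI50 obtained by curve fitting. Single-concentration readout is proliferation rate at 10 µM.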

[2] = target: Epidermal growth factor receptor (Mus musculus) (UniProt Q01279); conditions: BaF3, time 72.0 hrs
[3] = target: Epidermal growth factor receptor (Homo sapiens) (UniProt P00533); conditions: BaF3, time 72.0 hrs
[4] = test system: Epidermal growth factor receptor (Homo sapiens), P00533 [L858R]; conditions: BaF3, time 72.0 hrs
[5] = test system: Epidermal growth factor receptor (Homo sapiens), P00533 [L858R,T790M]; conditions: BaF3, time 72.0 hrs
[6] = test system: Epidermal growth factor receptor (Homo sapiens), P00533 [L858R]; conditions: NCI-H3255, time 72.0 hrs
[7] = Induction of H2S generation in pH 7.4 PBS:acetone buffer at 10 to 200 uM measured after 3 hrs by NIR-HS probe based fluorescence spectrophotometric method; assay type: functional; conditions: dose 10-200 µM
In short: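 NIR-HS probe (10 µM) incubated with compound (0, 5, 10, 50, 100, 200 µM) in PBS:acetone 2:3 (pH 7.4) at 37 °C for 3 h. Fluorescence read at ex 670 / em 723 nm.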

[8] = Induction of H2S generation in pH 7.4 PBS:acetone buffer at 20 uM measured after 2 hrs by NIR-HS probe based fluorescence spectrophotometric method; assay type: functional
In short: (§2)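 Compound at 20 µM incubated with NIR-HS (10 µM) in PBS:acetone 2:3 at 37 °C, sampled from 0 to 180 min (0, 5, 30, 60, 90, 120, 150, 180 min). Emission read at 723 nm (ex 670 nm). H2S quantified against a Na2S calibration curve (0-8 µM, same probe and conditions, 3 h, F/F0 at 723 nm).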

[9] = test system: Epidermal growth factor receptor (Homo sapiens), P00533 [C797S]; assay: Inhibition of TEL-fused EGFR C797S mutant (unknown origin) transfected in mouse BaF3 cells assessed as reduction in cell proliferation incubated for 72 hrs by Celltiter-Glo luminescent cell viability assay; assay type: cell-based; in short: as §1
[10] = test system: Epidermal growth factor receptor (Homo sapiens), P00533 [L858R]; assay: Inhibition of EGFR L858R mutant in human NCI-H3255 cells assessed as cell growth inhibition measured after 72 hrs in presence of ZnCl2 by Celltiter-Glo luminescent cell viability assay; assay type: cell-based
[11] = test system: HUVEC; assay: Cytotoxicity against HUVEC assessed as reduction in cell viability measured after 72 hrs by Celltiter-Glo luminescent cell viability assay; assay type: cell-based; conditions: Homo sapiens
In short: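 Cells seeded at 2500-3000 per well, exposed to a range of compound concentrations for 72 h. Viability read by CellTiter-Glo luminescence. Data normalised to DMSO controls, given as the mean of three independent measurements, with IC50 obtained by curve fitting.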

[12] = test system: Epidermal growth factor receptor (Homo sapiens), P00533 [L858R]; assay: Inhibition of EGFR L858R mutant phosphorylation at Y1068 residue in human NCI-H3255 cells measured after 4 hrs by Western blot analysis; assay type: cell-based
In short: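 H3255 cells treated with a range of concentrations for 4 h, then lysed in cold RIPA containing 1% PMSF. Lysate protein quantified by BCA, separated by SDS-PAGE and transferred to PVDF. Blocked in 5% milk, probed with anti-phospho-EGFR (Y1068) and developed by ECL.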

[13] = test system: NCI-H3255; assay: Cell cycle arrest in human NCI-H3255 cells assessed as accumulation at G0/G1 phase at 1 uM measured after 72 hrs by propidium iodide staining based flow cytometry (reference value: 53.55%); assay type: functional
In short: (§3)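 H3255 cells in 10% FBS/RPMI given DMSO or compound at 1, 5 or 10 µM for 72 h, then washed in cold PBS, fixed in 70% cold ethanol and held overnight at -20 °C. Stained with PI/RNase buffer for 15 min at room temperature, then analysed by flow cytometry with ModFit phase modelling.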

[14] = test system: NCI-H3255; assay: Cell cycle arrest in human NCI-H3255 cells assessed as accumulation at S phase at 1 uM measured after 72 hrs by propidium iodide staining based flow cytometry (reference value: 36.26%); assay type: functional; in short: as §3
[15] = test system: NCI-H3255; assay: Cell cycle arrest in human NCI-H3255 cells assessed as accumulation at G2/M phase at 1 uM measured after 72 hrs by propidium iodide staining based flow cytometry (reference value: 10.18%); assay type: functional; in short: as §3
[16] = test system: NCI-H3255; assay: Cell cycle arrest in human NCI-H3255 cells assessed as accumulation at G0/G1 phase at 5 uM measured after 72 hrs by propidium iodide staining based flow cytometry (reference value: 53.55%); assay type: functional; in short: as §3
[17] = test system: NCI-H3255; assay: Cell cycle arrest in human NCI-H3255 cells assessed as accumulation at S phase at 5 uM measured after 72 hrs by propidium iodide staining based flow cytometry (reference value: 36.26%); assay type: functional; in short: as §3
[18] = test system: NCI-H3255; assay: Cell cycle arrest in human NCI-H3255 cells assessed as accumulation at G2/M phase at 5 uM measured after 72 hrs by propidium iodide staining based flow cytometry (reference value: 10.18%); assay type: functional; in short: as §3
[19] = test system: NCI-H3255; assay: Cell cycle arrest in human NCI-H3255 cells assessed as accumulation at G0/G1 phase at 10 uM measured after 72 hrs by propidium iodide staining based flow cytometry (reference value: 53.55%); assay type: functional; in short: as §3
[20] = test system: NCI-H3255; assay: Cell cycle arrest in human NCI-H3255 cells assessed as accumulation at S phase at 10 uM measured after 72 hrs by propidium iodide staining based flow cytometry (reference value: 36.26%); assay type: functional; in short: as §3
[21] = test system: NCI-H3255; assay: Cell cycle arrest in human NCI-H3255 cells assessed as accumulation at G2/M phase at 10 uM measured after 72 hrs by propidium iodide staining based flow cytometry (reference value: 10.18%); assay type: functional; in short: as §3
[22] = Induction of H2S generation in pH 7.4 PBS:acetone buffer at 20 uM measured within 1 hr by NIR-HS probe based fluorescence spectrophotometric method; assay type: functional; in short: as §2
[23] = test system: NCI-H3255; assay: Antiproliferative activity against human NCI-H3255 cells assessed as cell growth inhibition at 10 uM measured after 72 hrs by Celltiter-Glo luminescent cell viability assay relative to control; conditions: NCI-H3255, 72 h

Sequence of Epidermal growth factor receptor (Homo sapiens), P00533 [L858R] (P00533 whole entry L858R): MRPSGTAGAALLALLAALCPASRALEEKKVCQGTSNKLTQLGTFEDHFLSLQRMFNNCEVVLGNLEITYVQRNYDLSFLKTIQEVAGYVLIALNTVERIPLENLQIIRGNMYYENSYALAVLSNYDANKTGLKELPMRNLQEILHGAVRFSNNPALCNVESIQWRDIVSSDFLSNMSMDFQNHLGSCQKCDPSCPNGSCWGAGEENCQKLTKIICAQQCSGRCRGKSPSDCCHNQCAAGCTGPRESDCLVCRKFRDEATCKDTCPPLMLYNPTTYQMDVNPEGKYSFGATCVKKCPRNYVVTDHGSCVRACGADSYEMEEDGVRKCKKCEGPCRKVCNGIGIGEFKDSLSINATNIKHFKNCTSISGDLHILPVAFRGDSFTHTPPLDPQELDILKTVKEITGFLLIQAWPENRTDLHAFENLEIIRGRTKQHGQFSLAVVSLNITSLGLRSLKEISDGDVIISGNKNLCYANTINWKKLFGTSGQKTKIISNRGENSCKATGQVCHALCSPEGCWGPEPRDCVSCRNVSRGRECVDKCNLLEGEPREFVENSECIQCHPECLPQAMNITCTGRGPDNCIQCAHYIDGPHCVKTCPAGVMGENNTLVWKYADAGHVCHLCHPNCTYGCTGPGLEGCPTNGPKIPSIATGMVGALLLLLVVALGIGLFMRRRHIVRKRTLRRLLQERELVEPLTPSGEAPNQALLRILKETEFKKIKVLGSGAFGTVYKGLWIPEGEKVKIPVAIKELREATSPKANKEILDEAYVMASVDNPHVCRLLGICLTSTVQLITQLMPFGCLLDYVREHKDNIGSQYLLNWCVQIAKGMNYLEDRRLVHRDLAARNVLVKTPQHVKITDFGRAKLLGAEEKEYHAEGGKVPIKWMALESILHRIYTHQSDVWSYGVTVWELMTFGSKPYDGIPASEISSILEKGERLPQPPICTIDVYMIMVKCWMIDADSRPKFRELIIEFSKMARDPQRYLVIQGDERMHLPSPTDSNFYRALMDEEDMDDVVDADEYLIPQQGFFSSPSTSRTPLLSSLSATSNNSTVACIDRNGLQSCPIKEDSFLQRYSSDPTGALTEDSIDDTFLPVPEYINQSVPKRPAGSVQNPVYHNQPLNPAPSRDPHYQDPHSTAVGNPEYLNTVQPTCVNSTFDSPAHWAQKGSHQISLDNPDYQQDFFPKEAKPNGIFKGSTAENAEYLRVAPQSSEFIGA
Sequence of Epidermal growth factor receptor (Homo sapiens), P00533 [L858R,T790M] (P00533 whole entry T790M/L858R, looked up): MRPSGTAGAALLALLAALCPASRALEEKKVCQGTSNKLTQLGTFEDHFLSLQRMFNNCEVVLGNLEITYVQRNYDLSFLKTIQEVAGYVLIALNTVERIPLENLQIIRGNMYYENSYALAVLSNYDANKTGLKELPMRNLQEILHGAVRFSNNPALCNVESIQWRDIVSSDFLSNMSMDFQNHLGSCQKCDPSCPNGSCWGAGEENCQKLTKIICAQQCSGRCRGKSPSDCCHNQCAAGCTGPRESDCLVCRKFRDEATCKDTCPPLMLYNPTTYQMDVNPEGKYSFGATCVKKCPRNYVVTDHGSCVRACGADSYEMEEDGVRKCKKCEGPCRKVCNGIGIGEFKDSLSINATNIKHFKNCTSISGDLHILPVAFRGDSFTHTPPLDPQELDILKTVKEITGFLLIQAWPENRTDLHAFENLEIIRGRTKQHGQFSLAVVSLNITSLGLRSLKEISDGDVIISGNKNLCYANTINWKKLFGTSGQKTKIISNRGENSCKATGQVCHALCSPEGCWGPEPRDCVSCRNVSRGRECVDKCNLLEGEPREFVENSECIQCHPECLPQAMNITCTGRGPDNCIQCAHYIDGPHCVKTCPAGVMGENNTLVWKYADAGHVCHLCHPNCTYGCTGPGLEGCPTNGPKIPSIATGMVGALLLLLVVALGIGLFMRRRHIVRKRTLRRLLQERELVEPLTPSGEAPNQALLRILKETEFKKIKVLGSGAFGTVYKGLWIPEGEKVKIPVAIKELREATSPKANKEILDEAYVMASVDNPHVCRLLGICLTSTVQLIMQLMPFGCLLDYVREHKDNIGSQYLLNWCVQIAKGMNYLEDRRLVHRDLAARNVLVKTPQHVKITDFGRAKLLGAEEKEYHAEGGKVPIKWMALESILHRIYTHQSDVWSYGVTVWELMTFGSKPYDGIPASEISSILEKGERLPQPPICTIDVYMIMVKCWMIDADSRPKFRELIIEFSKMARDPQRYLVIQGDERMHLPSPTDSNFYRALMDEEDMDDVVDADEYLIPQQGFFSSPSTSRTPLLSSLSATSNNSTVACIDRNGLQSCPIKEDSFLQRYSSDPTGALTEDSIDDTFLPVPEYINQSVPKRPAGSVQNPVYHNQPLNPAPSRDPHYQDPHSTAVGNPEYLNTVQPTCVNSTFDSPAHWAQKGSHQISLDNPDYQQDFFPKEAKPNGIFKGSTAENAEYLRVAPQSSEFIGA
Sequence of Epidermal growth factor receptor (Homo sapiens) (P00533 whole entry): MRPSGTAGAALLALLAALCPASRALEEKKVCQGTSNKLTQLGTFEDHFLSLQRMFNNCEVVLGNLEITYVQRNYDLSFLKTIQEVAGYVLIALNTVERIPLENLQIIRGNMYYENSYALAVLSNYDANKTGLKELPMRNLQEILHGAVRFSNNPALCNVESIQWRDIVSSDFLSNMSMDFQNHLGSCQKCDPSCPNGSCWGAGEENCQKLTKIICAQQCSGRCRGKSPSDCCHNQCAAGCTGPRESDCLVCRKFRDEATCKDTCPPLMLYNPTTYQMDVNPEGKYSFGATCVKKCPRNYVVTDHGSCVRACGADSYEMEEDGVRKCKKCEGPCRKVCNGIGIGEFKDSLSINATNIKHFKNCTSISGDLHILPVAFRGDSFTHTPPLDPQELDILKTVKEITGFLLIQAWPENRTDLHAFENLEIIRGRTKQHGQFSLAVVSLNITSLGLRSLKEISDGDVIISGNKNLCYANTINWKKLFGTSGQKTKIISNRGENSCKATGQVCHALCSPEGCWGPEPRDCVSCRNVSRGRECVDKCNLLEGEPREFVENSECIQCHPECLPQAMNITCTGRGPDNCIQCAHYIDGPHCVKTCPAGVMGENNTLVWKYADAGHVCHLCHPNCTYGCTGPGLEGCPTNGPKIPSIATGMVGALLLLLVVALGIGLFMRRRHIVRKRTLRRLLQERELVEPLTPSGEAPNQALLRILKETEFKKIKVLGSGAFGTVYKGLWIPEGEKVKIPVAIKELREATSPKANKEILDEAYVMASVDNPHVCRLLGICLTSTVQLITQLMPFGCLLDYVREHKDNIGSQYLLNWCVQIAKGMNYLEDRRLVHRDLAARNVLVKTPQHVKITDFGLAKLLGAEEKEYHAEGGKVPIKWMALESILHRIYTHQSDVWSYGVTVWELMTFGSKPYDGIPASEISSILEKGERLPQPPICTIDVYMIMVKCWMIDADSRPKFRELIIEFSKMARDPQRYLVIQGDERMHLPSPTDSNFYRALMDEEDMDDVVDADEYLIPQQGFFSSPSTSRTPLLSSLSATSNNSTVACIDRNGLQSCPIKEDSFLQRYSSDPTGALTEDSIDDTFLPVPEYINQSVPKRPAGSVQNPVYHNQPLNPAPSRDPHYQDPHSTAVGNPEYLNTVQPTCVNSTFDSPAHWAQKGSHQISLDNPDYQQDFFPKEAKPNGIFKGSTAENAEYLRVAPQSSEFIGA
Sequence of Epidermal growth factor receptor (Mus musculus) (Q01279 whole entry): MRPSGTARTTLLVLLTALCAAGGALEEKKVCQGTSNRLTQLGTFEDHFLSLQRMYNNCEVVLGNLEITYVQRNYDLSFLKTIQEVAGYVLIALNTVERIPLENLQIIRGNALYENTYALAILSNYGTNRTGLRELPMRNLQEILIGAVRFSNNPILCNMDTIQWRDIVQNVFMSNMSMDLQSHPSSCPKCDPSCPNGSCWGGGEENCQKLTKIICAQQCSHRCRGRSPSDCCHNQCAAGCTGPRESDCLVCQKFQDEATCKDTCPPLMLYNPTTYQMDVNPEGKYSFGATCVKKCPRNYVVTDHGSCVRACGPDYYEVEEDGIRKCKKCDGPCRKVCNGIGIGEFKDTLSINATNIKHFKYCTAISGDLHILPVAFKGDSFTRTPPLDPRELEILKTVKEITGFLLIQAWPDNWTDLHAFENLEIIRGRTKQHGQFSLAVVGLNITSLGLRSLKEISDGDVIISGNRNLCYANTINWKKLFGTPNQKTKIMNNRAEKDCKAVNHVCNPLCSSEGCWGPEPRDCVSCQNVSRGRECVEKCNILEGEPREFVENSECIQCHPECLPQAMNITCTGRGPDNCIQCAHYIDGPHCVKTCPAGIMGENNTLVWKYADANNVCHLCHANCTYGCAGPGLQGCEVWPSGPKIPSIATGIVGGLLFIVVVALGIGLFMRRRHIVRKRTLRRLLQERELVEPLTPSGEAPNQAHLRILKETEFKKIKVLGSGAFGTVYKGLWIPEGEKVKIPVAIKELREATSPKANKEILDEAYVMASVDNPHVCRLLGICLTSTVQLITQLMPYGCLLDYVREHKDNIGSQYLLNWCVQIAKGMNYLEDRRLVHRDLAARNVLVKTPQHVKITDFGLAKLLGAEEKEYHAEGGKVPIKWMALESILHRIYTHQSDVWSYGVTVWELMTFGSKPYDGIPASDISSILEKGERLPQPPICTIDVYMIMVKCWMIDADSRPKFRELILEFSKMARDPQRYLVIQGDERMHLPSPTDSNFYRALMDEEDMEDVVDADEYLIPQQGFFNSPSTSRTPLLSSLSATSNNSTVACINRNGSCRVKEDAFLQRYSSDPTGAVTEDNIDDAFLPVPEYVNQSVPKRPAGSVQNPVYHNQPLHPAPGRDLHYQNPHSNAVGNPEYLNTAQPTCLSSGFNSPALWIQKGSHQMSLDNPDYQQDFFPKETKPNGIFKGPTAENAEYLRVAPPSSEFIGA

GI50 [2] | GI50 [3] | GI50 [4] | GI50 [5] | GI50 [6] | Structure (SMILES) | GI50 [1] | further results
3.91 µM | 2.34 µM | 0.058 µM | > 10 µM | 1.35 µM | C=CCSSCCC(=O)OCCCOc1cc2ncnc(Nc3ccc(Br)cc3)c2cc1OC | > 10 µM | 
3.79 µM | 1.98 µM | 0.38 µM | 1.65 µM | 7.47 µM | COc1cc2c(Nc3cccc(C(F)(F)F)c3)ncnc2cc1OCCCOc1ccc(-c2cssc2=S)cc1 | > 10 µM | 
 |  |  |  |  | O=C(COc1ccc(-c2cssc2=O)cc1)Nc1ccc2ncnc(Nc3cccc(Br)c3)c2c1 | > 10 µM | 
4.27 µM | 2.49 µM | 0.29 µM | 3.16 µM | 4.36 µM | O=C(COc1ccc(-c2cssc2=O)cc1)Nc1ccc2ncnc(Nc3ccc(F)c(Cl)c3)c2c1 | > 10 µM | Drug metabolism [7]: Metabolite detected; Drug metabolism [8]: Metabolite detected
> 10 µM | > 10 µM | 0.011 µM | > 10 µM | 0.519 µM | C=CCCSSCC(=O)Nc1ccc2ncnc(Nc3cccc(Br)c3)c2c1 | > 10 µM | 
 |  |  |  |  | O=C(COc1ccc(-c2cssc2=O)cc1)Nc1ccc2ncnc(Nc3cccc(C(F)(F)F)c3)c2c1 | > 10 µM | 
9.23 µM | 3.06 µM | 0.12 µM | > 10 µM | 2.4 µM | COc1cc2c(Nc3cccc(Br)c3)ncnc2cc1OCCCOc1ccc(-c2cssc2=S)cc1 | > 10 µM | 
> 10 µM | > 10 µM | 0.008 µM | 6.03 µM | 0.787 µM | C=CCSSCCC(=O)OCCCOc1cc2ncnc(Nc3cccc(Br)c3)c2cc1OC | > 10 µM | GI50 [9]: 0.0069 µM; GI50 [10]: 0.303 µM; IC50 [11]: > 10 µM; inhibition [12]: Dose-dependent effect; Activity [13]: 60.32%; Activity [14]: 34.49%; Activity [15]: 5.19%; Activity [16]: 84.88%; Activity [17]: 10.23%; Activity [18]: 4.89%; Activity [19]: 88.61%; Activity [20]: 8.73%; Activity [21]: 2.66%; Drug metabolism [7]: Metabolite detected; Drug metabolism [22]: Metabolite detected
9.23 µM | 9.56 µM | 0.25 µM | > 10 µM | 1.41 µM | COc1cc2c(Nc3ccc(Br)cc3)ncnc2cc1OCCCOc1ccc(-c2cssc2=S)cc1 | > 10 µM | 
2.65 µM | 3.39 µM | 0.83 µM | 6.35 µM | 8.58 µM | COc1ccc(Nc2ncnc3cc(OCCCOc4ccc(-c5cssc5=S)cc4)c(OC)cc23)cc1OC | > 10 µM | Drug metabolism [7]: Metabolite detected; Drug metabolism [8]: Metabolite detected
> 10 µM | > 10 µM | 0.012 µM | > 10 µM | 0.349 µM | C=CCCSSCC(=O)Nc1ccc2ncnc(Nc3ccc(F)c(Cl)c3)c2c1 | > 10 µM | 
 |  |  |  |  | [Cl-].[Cl-].[Zn+2] [ZINC CHLORIDE] |  | Cell proliferation rate % at 10 µM [23]: 54%
3.79 µM | 4.08 µM | 0.6 µM | > 10 µM | 1.87 µM | COc1cc2c(Nc3ccc([N+](=O)[O-])cc3)ncnc2cc1OCCCOc1ccc(-c2cssc2=S)cc1 | > 10 µM | 
> 10 µM | > 10 µM | 0.27 µM | > 10 µM | > 10 µM | COc1cc2c(Nc3ccc(F)c(Cl)c3)ncnc2cc1OCCCOc1ccc(-c2cssc2=S)cc1 | > 10 µM | 
 |  |  |  |  | C=CCCSSCC(=O)Nc1ccc2ncnc(Nc3cccc(C(F)(F)F)c3)c2c1 | > 10 µM | 
 |  |  |  |  | C=CC(=O)Nc1cc(Nc2nccc(-c3cn(C)c4ccccc34)n2)c(OC)cc1N(C)CCN(C)C [OSIMERTINIB] |  | IC50 [11]: 7.28 µM

Reference: ChEMBL document CHEMBL4765363, “Design, synthesis and biological evaluation of 4-aniline quinazoline derivatives conjugated with hydrogen sulfide (HS) donors as potent EGFR inhibitors against L858R resistance mutation” (Eur J Med Chem, 2020)
